Measured values from ChEMBL document CHEMBL1955758, “Synthesis and in vitro antiplasmodial activities of fluoroquinolone analogs” (Eur J Med Chem, 2012).
Values after ≈ are worked out from the molar mass of the structure shown.

Assays:
[1] = test system: Plasmodium falciparum; assay: Antimalarial activity against chloroquine-sensitive Plasmodium falciparum 3D7; format: functional, organism-based
In short: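 Chloroquine-sensitive P. falciparum 3D7 grown in vitro with ciprofloxacin as the reference standard; IC50 reported as mass concentration ± SE.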

[2] = test system: HEK293; assay: Cytotoxicity against human HEK293 cells 1 to 100 uM after 24 to 72 hrs by MTT assay; format: cell-based
In short: (§1)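 HEK-293 monolayers were kept in DMEM at 37 °C under 5% CO2 and seeded at about 4000 cells/well for 24 h. Medium was then replaced with fresh medium holding compound at 1, 10, 20, 30, 50 and 100 concentration units, and cells were incubated 24, 48 and 72 h. Viability was read by MTT and IC50 calculated.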

[3] = test system: HEK293; assay: Cytotoxicity against human HEK293 cells after 24 to 72 hrs by MTT assay; format: cell-based; in short: as §1

SMILES | IC50 [1] | Activity [2] | IC50 [3]
CCOC(=O)c1c[nH]c2cc(Cl)c(F)cc2c1=O | 5.81 µg/mL (≈ 21.5 µM) | – | –
CCOC(=O)c1cn(Cc2cn(CC(=O)OC)nn2)c2cc(Cl)c(F)cc2c1=O | 5.26 µg/mL (≈ 12.4 µM) | – | –
O=C(O)c1c[nH]c2cc(Cl)c(F)cc2c1=O | 4.32 µg/mL (≈ 17.9 µM) | Non-toxic | –
CCOC(=O)c1cn(Cc2cn(Cc3ccccc3)nn2)c2cc(Cl)c(F)cc2c1=O | 12.2 µg/mL (≈ 27.7 µM) | – | –
CCOC(=O)c1cn(Cc2cn(-c3ccc(Cl)cc3)nn2)c2cc(Cl)c(F)cc2c1=O | 13 µg/mL (≈ 28.2 µM) | – | –
CCOC(=O)c1cn(Cc2cn(-c3cccc(Cl)c3)nn2)c2cc(Cl)c(F)cc2c1=O | 2.73 µg/mL (≈ 5.92 µM) | – | –
CCOC(=O)c1cn(Cc2cn(-c3ccc(F)cc3)nn2)c2cc(Cl)c(F)cc2c1=O | 4.3 µg/mL (≈ 9.67 µM) | – | 63.8 µM
CCOC(=O)c1cn(Cc2cn(-c3ccc(F)c(Cl)c3)nn2)c2cc(Cl)c(F)cc2c1=O | 3.4 µg/mL (≈ 7.09 µM) | – | 41.9 µM
CCOC(=O)c1cn(Cc2cn(-c3ccnc4cc(Cl)ccc34)nn2)c2cc(Cl)c(F)cc2c1=O | 4.06 µg/mL (≈ 7.92 µM) | Non-toxic | –
O=C(O)c1cn(C2CC2)c2cc(N3CCNCC3)c(F)cc2c1=O [CIPROFLOXACIN] | 8.82 µg/mL (≈ 26.6 µM) | – | –

Continued, in another order:

IC50 [1] | SMILES | Activity [2] | IC50 [3]
5.4 µg/mL (≈ 13.7 µM) | CCCn1cc(Cn2cc(C(=O)OCC)c(=O)c3cc(F)c(Cl)cc32)nn1 | – | –
14.3 µg/mL (≈ 36.3 µM) | CCOC(=O)c1cn(Cc2cn(CCO)nn2)c2cc(Cl)c(F)cc2c1=O | – | –
6.96 µg/mL (≈ 21.4 µM) | CCCCn1cc(C(=O)OCC)c(=O)c2cc(F)c(Cl)cc21 | – | –
6.97 µg/mL (≈ 22.3 µM) | CCOC(=O)c1cn(C(C)C)c2cc(Cl)c(F)cc2c1=O | – | –
3.46 µg/mL (≈ 11.2 µM) | C#CCn1cc(C(=O)OCC)c(=O)c2cc(F)c(Cl)cc21 | – | –
11.8 µg/mL (≈ 41.7 µM) | CCOC(=O)c1cn(C)c2cc(Cl)c(F)cc2c1=O | – | –
15.2 µg/mL (≈ 51.1 µM) | CCOC(=O)c1cn(CC)c2cc(Cl)c(F)cc2c1=O | – | –
4.86 µg/mL (≈ 15.6 µM) | CCCn1cc(C(=O)OCC)c(=O)c2cc(F)c(Cl)cc21 | – | –
4.26 µg/mL (≈ 13.6 µM) | CCOC(=O)c1cn(CCO)c2cc(Cl)c(F)cc2c1=O | – | –
2.56 µg/mL (≈ 8.29 µM) | CCOC(=O)c1cn(CC#N)c2cc(Cl)c(F)cc2c1=O | – | –
6.83 µg/mL (≈ 19 µM) | CCOC(=O)c1cn(Cc2ccccc2)c2cc(Cl)c(F)cc2c1=O | – | –
1.33 µg/mL (≈ 3.79 µM) | CCOC(=O)c1cn(Cc2c[nH]nn2)c2cc(Cl)c(F)cc2c1=O | Toxic | –
